Assay results published in ChEMBL document CHEMBL1158396 (2009).

Legend:
[1] = test system: HL-60; experiment: Antiproliferative activity against human HL60 cells at 10 uM after 72 hrs by MTS assay; assay type: functional; conditions: HL-60, 72 h
Summary of the method: (§1)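 Cells kept in Glutamax RPMI with 10% fetal calf serum, penicillin and streptomycin, at 37 °C in 5% CO2. Plated at 500–800 cells/well and left 24 h before adding compound in DMSO (10^-6 or 10^-5 M final). Exposure was continuous for 72 h, then MTS read-out at 490 nm, in triplicate. Percent inhibition was taken from absorbance versus control wells after blank subtraction.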

[2] = test system: K562; experiment: Antiproliferative activity against human K562 cells at 10 uM after 72 hrs by MTS assay; assay type: functional; conditions: K562, 72 h; summary of the method: as §1
[3] = test system: HL-60; experiment: Antiproliferative activity against human HL60 cells at 1 uM after 72 hrs by MTS assay; assay type: functional; conditions: HL-60, 72 h; summary of the method: as §1
[4] = test system: K562; experiment: Antiproliferative activity against human K562 cells at 1 uM after 72 hrs by MTS assay; assay type: functional; conditions: K562, 72 h; summary of the method: as §1
[5] = biological target: Cyclin-dependent kinase 5/CDK5 activator 1 (Homo sapiens) (UniProt Q00535+Q15078); experiment: Inhibition of GST-CDK5/p25 expressed in Escherichia coli assessed as residual enzyme activity at 10 uM
Cyclin-dependent kinase 5/CDK5 activator 1 (Homo sapiens), sequence (Q00535 whole entry): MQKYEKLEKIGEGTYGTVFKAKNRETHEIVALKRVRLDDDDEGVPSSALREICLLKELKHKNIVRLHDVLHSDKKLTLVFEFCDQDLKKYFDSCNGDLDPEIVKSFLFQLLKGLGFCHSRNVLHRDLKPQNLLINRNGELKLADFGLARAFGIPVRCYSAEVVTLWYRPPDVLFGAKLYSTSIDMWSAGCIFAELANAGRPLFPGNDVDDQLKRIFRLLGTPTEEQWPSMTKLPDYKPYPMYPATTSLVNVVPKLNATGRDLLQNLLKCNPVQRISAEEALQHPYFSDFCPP
Cyclin-dependent kinase 5/CDK5 activator 1 (Homo sapiens), sequence (Q15078 99-307 partner limits assumed): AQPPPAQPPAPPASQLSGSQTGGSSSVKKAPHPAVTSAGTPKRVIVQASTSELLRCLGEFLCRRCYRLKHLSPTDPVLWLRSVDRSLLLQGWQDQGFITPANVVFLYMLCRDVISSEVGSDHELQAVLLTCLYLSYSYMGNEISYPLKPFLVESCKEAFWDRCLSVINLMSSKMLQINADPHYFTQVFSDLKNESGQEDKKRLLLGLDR

[6] = species: Sus scrofa; experiment: Inhibition of pig CK1 assessed as residual enzyme activity at 10 uM
[7] = biological target: Dual specificity tyrosine-phosphorylation-regulated kinase 1A (Rattus norvegicus) (UniProt Q63470); experiment: Inhibition of rat GST-fused Dyrk1a expressed in Escherichia coli assessed as residual enzyme activity at 10 uM
[8] = species: Sus scrofa; experiment: Inhibition of pig GSK3 assessed as residual enzyme activity at 10 uM
[9] = test system: K562; experiment: Antiproliferative activity against human K562 cells at 0.25 nM after 72 hrs by MTS assay; assay type: functional; conditions: K562, 72 h
[10] = test system: HL-60; experiment: Antiproliferative activity against human HL60 cells at 0.25 nM after 72 hrs by MTS assay; assay type: functional; conditions: HL-60, 72 h

| Activity [5] | Activity [6] | Activity [7] | Activity [8] | SMILES | inhibition at 10 µM [1] | inhibition at 10 µM [2] | inhibition at 1 µM [3] | inhibition at 1 µM [4] | inhibition at 0.00025 µM [9] | inhibition at 0.00025 µM [10] |
| --- | --- | --- | --- | --- | --- | --- | --- | --- | --- | --- |
| – | – | – | – | CC(=O)OC[C@H]1O[C@@H](N2C(=O)/C(=C3/C(=O)Nc4ncc(C#CCNC(=O)OCc5ccccc5)cc43)c3cc(Br)ccc32)[C@H](OC(C)=O)[C@@H](OC(C)=O)[C@@H]1OC(C)=O | 0% | 5% | 0% | 0% | – | – |
| > 65% | > 65% | > 65% | > 65% | CC(=O)OC[C@H]1O[C@@H](N2C(=O)/C(=C3/C(=O)Nc4ccc(C#CCCO)cc43)c3ccccc32)[C@H](OC(C)=O)[C@@H](OC(C)=O)[C@@H]1OC(C)=O | 8% | 33% | 0% | 2% | – | – |
| > 65% | > 65% | > 65% | > 65% | CC(=O)OC[C@H]1O[C@@H](N2C(=O)/C(=C3/C(=O)Nc4ccc(C#CCNC(=O)OCc5ccccc5)cc43)c3cc(Br)ccc32)[C@H](OC(C)=O)[C@@H](OC(C)=O)[C@@H]1OC(C)=O | 0% | 2% | 0% | 1% | – | – |
| – | – | – | – | CC(=O)OC[C@H]1O[C@@H](N2C(=O)/C(=C3/C(=O)Nc4ncc(C#CCCO)cc43)c3ccccc32)[C@H](OC(C)=O)[C@@H](OC(C)=O)[C@@H]1OC(C)=O | 0% | 10% | 0% | 5% | – | – |
| > 65% | – | > 65% | – | CC(=O)OC[C@H]1O[C@@H](N2C(=O)/C(=C3/C(=O)Nc4ccc(I)cc43)c3ccccc32)[C@H](OC(C)=O)[C@@H](OC(C)=O)[C@@H]1OC(C)=O | – | – | – | – | – | – |
| > 65% | > 65% | > 65% | > 65% | CC(=O)OC[C@H]1O[C@@H](N2C(=O)/C(=C3/C(=O)Nc4ncc(C#CCNC(=O)OCc5ccccc5)cc43)c3ccccc32)[C@H](OC(C)=O)[C@@H](OC(C)=O)[C@@H]1OC(C)=O | 11% | 59% | 0% | 4% | – | – |
| > 65% | – | > 65% | – | CC(=O)OC[C@H]1O[C@@H](N2C(=O)/C(=C3/C(=O)Nc4ncc(Br)cc43)c3ccccc32)[C@H](OC(C)=O)[C@@H](OC(C)=O)[C@@H]1OC(C)=O | – | – | – | – | – | – |
| > 65% | > 65% | > 65% | > 65% | CC(=O)OC[C@H]1O[C@@H](N2C(=O)/C(=C3/C(=O)Nc4ccc(I)cc43)c3cc(Br)ccc32)[C@H](OC(C)=O)[C@@H](OC(C)=O)[C@@H]1OC(C)=O | 0% | 3% | 0% | 0% | – | – |
| > 65% | > 65% | > 65% | > 65% | CC(=O)OC[C@H]1O[C@@H](N2C(=O)/C(=C3/C(=O)Nc4ccc(C#CCNC(=O)OCc5ccccc5)cc43)c3ccccc32)[C@H](OC(C)=O)[C@@H](OC(C)=O)[C@@H]1OC(C)=O | 1% | 6% | 0% | 0% | – | – |
| > 65% | > 65% | > 65% | > 65% | CC(=O)OC[C@H]1O[C@@H](N2C(=O)/C(=C3/C(=O)Nc4ncc(Br)cc43)c3cc(Br)ccc32)[C@H](OC(C)=O)[C@@H](OC(C)=O)[C@@H]1OC(C)=O | 0% | 4% | 0% | 3% | – | – |
| – | – | – | – | CC(=O)O[C@@]12CO[C@@H]1C[C@H](O)[C@@]1(C)C(=O)[C@H](O)C3=C(C)[C@@H](OC(=O)[C@H](O)[C@@H](NC(=O)OC(C)(C)C)c4ccccc4)C[C@@](O)([C@@H](OC(=O)c4ccccc4)[C@H]21)C3(C)C [DOCETAXEL] | – | – | – | – | 32% | 46% |
| > 65% | > 65% | > 65% | > 65% | CC(=O)OC[C@H]1O[C@@H](N2C(=O)/C(=C3/C(=O)Nc4ncc(I)cc43)c3ccccc32)[C@H](OC(C)=O)[C@@H](OC(C)=O)[C@@H]1OC(C)=O | 1% | 47% | 0% | 0% | – | – |
| – | – | – | – | CC(=O)OC[C@H]1O[C@@H](N2C(=O)/C(=C3/C(=O)Nc4ncc(I)cc43)c3cc(Br)ccc32)[C@H](OC(C)=O)[C@@H](OC(C)=O)[C@@H]1OC(C)=O | 0% | 3% | 0% | 0% | – | – |
